Assay results published in ChEMBL document CHEMBL1123358, “Design and synthesis of sodium (beta R*, gamma S*)-4-[[3-(4-acetyl-3-hydroxy-2-propylphenoxy)propyl] thio]-gamma-hydroxy-beta-methylbenzenebutanoate: a novel, selective, and orally active receptor antagonist of leukotriene D4” (J Med Chem, 1986).

Legend:
[1] = tested on: Cavia porcellus; assay: In vivo activity against bronchoconstrictions induced by LTD4 (0.2 ug/kg, iv) in anesthetized guinea pig following id administration of compound; assay type: functional
Procedure, shortened: (§1)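 Anesthetized, artificially ventilated guinea pigs received a single intraduodenal dose, then iv LTD₄ (0.2 μg/kg) bronchoconstriction challenge. Effective dose is the minimum dose giving more than 50% inhibition of bronchoconstriction within 50 min after dosing, with the number of experiments in parentheses.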

[2] = species: Cavia porcellus; assay: In vitro inhibition of responses induced by LTD4 in Isolated terminal guinea pig ileum segments at 0.1 ug/mL; assay type: functional
Procedure, shortened: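 Terminal ileum segments (2.5 cm) in aerated Krebs-bicarbonate with atropine (10⁻⁶ M) and timolol maleate (0.5 μg/mL), held under 1 g passive force. After equilibration, submaximal control contractions to LTD₄ (0.3 ng/mL) were recorded. Test substance was given for 30 s, then the control LTD₄ concentration was re-added and tension was measured. Percent inhibition is at 0.1 μg/mL, mean ± SEM of three determinations.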

[3] = tested on: Cavia porcellus; assay: In vivo activity against bronchoconstrictions induced by LTD4 (0.2 ug/kg, iv) in anesthetized guinea pig following iv administration of compound; assay type: functional
Procedure, shortened: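 Artificially ventilated, anesthetized guinea pigs were challenged with LTD₄ 0.2 μg/kg iv. Drug was given iv in cumulative doses, 5 min before each successive LTD₄ challenge. ED₅₀ is from one to two determinations, or mean ± SEM where repeated, with n in parentheses.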

[4] = molecular target: T1, Cysteinyl leukotriene receptor 1 (Cavia porcellus, UniProt Q2NNR5); assay: Compound was tested for inhibition of radioligand [3H]LTC4 binding to Cysteinyl leukotriene D4 receptor in guinea pig lung membranes; assay type: cell membranes, Membrane
T1 sequence (Q2NNR5 whole entry): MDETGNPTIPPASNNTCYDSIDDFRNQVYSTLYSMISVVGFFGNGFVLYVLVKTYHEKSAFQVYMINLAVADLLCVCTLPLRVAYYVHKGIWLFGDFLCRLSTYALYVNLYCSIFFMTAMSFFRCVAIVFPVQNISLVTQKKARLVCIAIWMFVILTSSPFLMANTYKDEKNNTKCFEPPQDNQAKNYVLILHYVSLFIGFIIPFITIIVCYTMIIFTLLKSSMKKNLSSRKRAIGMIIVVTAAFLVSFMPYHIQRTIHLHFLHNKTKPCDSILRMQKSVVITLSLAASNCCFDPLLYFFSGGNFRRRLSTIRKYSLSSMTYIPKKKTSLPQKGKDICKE

[5] = tested on: Cavia porcellus; assay: In vivo activity against bronchoconstrictions induced by LTD4 (0.2 ug/kg, iv) in anesthetized guinea pig administered intraduodenally at 5 mg/kg concentration of compound; assay type: functional; details: route intraduodenal; procedure, shortened: as §1
[6] = molecular target: T1, Cysteinyl leukotriene receptor 1; assay: Compound was tested for inhibition of radioligand [3H]LTD4 binding to Cysteinyl leukotriene D4 receptor in guinea pig lung membranes; assay type: cell membranes, Membrane

SMILES: CCCc1c(OCCCOc2ccc(C(=O)CCC(=O)O)cc2)ccc(C(C)=O)c1O
- ED [1]: 5 mg/kg
- inhibition at 0.1 µg/mL [2]: 49%
- ED50 [3]: 1.1 mg/kg

SMILES: CCCc1c(OCCCSc2ccc(CC(=O)O)cc2)ccc(C(C)=O)c1O
- ED [1]: 10 mg/kg
- inhibition at 0.1 µg/mL [2]: 65%
- ED50 [3]: 1.3 mg/kg

SMILES: CCCc1c(OCCCSc2ccc(C(O)C(C)CC(=O)[O-])cc2)ccc(C(C)=O)c1O.[Na+] (centres undefined)
- ED [1]: >10 mg/kg
- inhibition at 0.1 µg/mL [2]: 62%
- ED50 [3]: 1.5 mg/kg

SMILES: CCCc1c(OCCCOc2ccc(C(=O)CCC(=O)O)cc2C)ccc(C(C)=O)c1O
- ED [1]: >10 mg/kg
- inhibition at 0.1 µg/mL [2]: 53%

SMILES: CCCc1c(OCCCOc2ccc(C(=O)CCC(=O)O)cc2F)ccc(C(C)=O)c1O
- ED [1]: 10 mg/kg
- inhibition at 0.1 µg/mL [2]: 81%
- ED50 [3]: 1 mg/kg

SMILES: CCCc1c(OCCCSc2ccc(C(=O)CCc3nnn[nH]3)cc2)ccc(C(C)=O)c1O
- ED [1]: >10 mg/kg
- inhibition at 0.1 µg/mL [2]: 63%
- ED50 [3]: 0.6 mg/kg

SMILES: CCCc1cc(C(=O)CCC(=O)O)ccc1SCCCOc1ccc(C(C)=O)c(O)c1CCC
- ED [1]: 10 mg/kg
- inhibition at 0.1 µg/mL [2]: 37%
- ED50 [3]: 0.2 mg/kg

SMILES: CCCc1c(OCCCSc2ccc(C(O)CCC(=O)O)cc2)ccc(C(C)=O)c1O (centres undefined)
- ED [1]: 10 mg/kg
- inhibition at 0.1 µg/mL [2]: 65%
- ED50 [3]: 0.5 mg/kg

SMILES: CCCc1c(OCCCSc2ccc(C(=O)CCC(=O)O)cc2F)ccc(C(C)=O)c1O
- ED [1]: 10 mg/kg
- inhibition at 0.1 µg/mL [2]: 82%
- ED50 [3]: 1.1 mg/kg

SMILES: CCCc1c(OCCCSc2ccc(C(O)C(C)(C)CC(=O)[O-])cc2)ccc(C(C)=O)c1O.[Na+] (centres undefined)
- ED [1]: 5 mg/kg
- inhibition at 0.1 µg/mL [2]: 45%
- ED50 [3]: 0.5 mg/kg

SMILES: CCCc1c(OCCCSc2ccc(C(O)[C@@H](C)CC(=O)[O-])cc2)ccc(C(C)=O)c1O.[Na+] (some centres undefined)
- Ki [4]: 8.6 µM
- ED [1]: 5 mg/kg
- inhibition in vivo at 5 mg/kg [5]: > 50%
- Ki [6]: 0.4 µM
- inhibition at 0.1 µg/mL [2]: 73%
- ED50 [3]: 0.26 mg/kg

SMILES: CCCc1c(OCC(O)CSc2ccc(C(=O)CCC(=O)O)cc2F)ccc(C(C)=O)c1O (centres undefined)
- ED [1]: >10 mg/kg
- inhibition at 0.1 µg/mL [2]: 32%
- ED50 [3]: 0.9 mg/kg

SMILES: CCCc1c(OCCCSc2ccc(C(=O)CCC(=O)O)cc2)ccc(C(C)=O)c1O
- ED [1]: 10 mg/kg
- inhibition at 0.1 µg/mL [2]: 63%
- ED50 [3]: 1.1 mg/kg

SMILES: CCCc1c(OCC(O)COc2ccc3c(=O)cc(C(=O)O)oc3c2CCC)ccc(C(C)=O)c1O (centres undefined) [FPL-55712]
- ED [1]: >10 mg/kg
- inhibition at 0.1 µg/mL [2]: 83%
- ED50 [3]: 0.1 mg/kg
